# ChEMBL document CHEMBL1649070, “Virtual screening identification of nonfolate compounds, including a CNS drug, as antiparasitic agents inhibiting pteridine reductase” (J Med Chem, 2011)
# The source made the active and inactive calls. The rule behind the calls is not given here.
# Assays:
# [1] = Cytotoxicity against human MRC5 cells after 72 hrs by Alamar blue assay; assay type: cell-based; details: read-out: ED50
# Leishmania mexicana [2] = experiment: Antileishmanial activity against Leishmania mexicana MHOM/BZ/84/BEL46 assessed as growth by Alamar blue assay; assay type: functional; details: read-out: ED50 (the source's name)
# How it was run: (§1)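 Promastigotes cultured in SDM-79, pH 7.3, with 15% heat-inactivated FCS at 28 C under 5% CO2, then seeded at 1 × 10^6 parasites/mL. DMSO dilutions in medium tested from 100 μg/mL downward, DMSO <1% final. After 72 h at 28 C, Alamar Blue added for 4 h; fluorescence at ex 530 / em 590 nm. Untreated cultures set as 100%. ED50 by linear interpolation; three independent experiments, each in duplicate.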
# Leishmania mexicana [3] = experiment: Antileishmanial activity against Leishmania mexicana MHOM/BZ/84/BEL46 assessed as growth at 50 ug/ml by Alamar blue assay in presence of pyrimethamine; 5-(4-chlorophenyl)-6-ethylpyrimidine-2,4-diamine DHFR inhibitor; values are per cent of control
# Leishmania major [4] = experiment: Antileishmanial activity against Leishmania major MHOM/SU/73/5-ASKH assessed as growth at 50 ug/ml by Alamar blue assay in presence of pyrimethamine; 5-(4-chlorophenyl)-6-ethylpyrimidine-2,4-diamine DHFR inhibitor; values are per cent of control
# Leishmania major [5] = experiment: Antileishmanial activity against Leishmania major MHOM/SU/73/5-ASKH assessed as growth at 50 ug/ml by Alamar blue assay; assay type: functional
# How it was run: (§2)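 Promastigotes grown in SDM-79, pH 7.3, with 15% heat-inactivated FCS at 28 C in 5% CO2, then seeded at 1 × 10^6 parasites/mL. Each compound tested alone at 50 μg/mL in duplicate as a control for the combination experiments; DMSO below 1% final. After 72 h at 28 C, Alamar Blue added for 4 h; fluorescence read at ex 530 / em 590 nm. Growth expressed as percentage of untreated cultures.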
# [6] = target: Bifunctional dihydrofolate reductase-thymidylate synthase (Leishmania major) (UniProt P07382); experiment: Inhibition of Leishmania major DHFR at 1 mM
# Bifunctional dihydrofolate reductase-thymidylate synthase (Leishmania major), sequence (P07382 whole entry, looked up): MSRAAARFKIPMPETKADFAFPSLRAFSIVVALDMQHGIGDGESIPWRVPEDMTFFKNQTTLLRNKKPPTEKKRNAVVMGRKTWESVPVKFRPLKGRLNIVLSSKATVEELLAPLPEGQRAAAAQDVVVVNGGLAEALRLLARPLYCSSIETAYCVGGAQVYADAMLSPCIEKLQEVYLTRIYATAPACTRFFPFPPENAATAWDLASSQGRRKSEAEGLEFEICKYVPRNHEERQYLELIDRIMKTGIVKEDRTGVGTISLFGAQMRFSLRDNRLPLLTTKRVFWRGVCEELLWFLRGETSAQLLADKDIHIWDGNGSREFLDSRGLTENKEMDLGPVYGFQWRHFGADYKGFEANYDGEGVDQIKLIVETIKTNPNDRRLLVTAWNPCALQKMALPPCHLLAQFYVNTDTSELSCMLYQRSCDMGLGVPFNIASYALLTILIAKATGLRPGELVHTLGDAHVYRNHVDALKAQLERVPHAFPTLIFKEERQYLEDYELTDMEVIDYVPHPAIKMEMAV
# How it was run: (§3)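 NADPH oxidation followed at 340 nm. Compounds in DMSO, screened at a single concentration between 25 μM and 1 mM. Measurements run in triplicate.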
# Leishmania mexicana [7] = experiment: Antileishmanial activity against Leishmania mexicana MHOM/BZ/84/BEL46 assessed as growth at 50 ug/ml by Alamar blue assay; assay type: functional; how it was run: as §2
# [8] = target: T1, Dihydrofolate reductase (Homo sapiens) (UniProt P00374); experiment: Inhibition of human DHFR at 25 uM; how it was run: as §3
# T1 sequence (whole entry): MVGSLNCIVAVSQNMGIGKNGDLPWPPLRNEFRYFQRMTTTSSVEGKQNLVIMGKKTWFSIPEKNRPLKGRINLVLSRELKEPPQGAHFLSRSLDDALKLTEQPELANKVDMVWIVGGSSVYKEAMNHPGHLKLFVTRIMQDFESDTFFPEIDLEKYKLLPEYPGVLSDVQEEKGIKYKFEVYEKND
# [9] = target: Bifunctional dihydrofolate reductase-thymidylate synthase (Leishmania major) (UniProt P07382); experiment: Inhibition of Leishmania major DHFR at 25 uM; how it was run: as §3
# [10] = target: Bifunctional dihydrofolate reductase-thymidylate synthase (Leishmania major) (UniProt P07382); experiment: Inhibition of Leishmania major DHFR at 50 uM; how it was run: as §3
# [11] = target: T2, Pteridine reductase 1 (Leishmania major) (UniProt Q01782); experiment: Inhibition of Leishmania major PTR1 at 5 uM
# T2 sequence (whole entry): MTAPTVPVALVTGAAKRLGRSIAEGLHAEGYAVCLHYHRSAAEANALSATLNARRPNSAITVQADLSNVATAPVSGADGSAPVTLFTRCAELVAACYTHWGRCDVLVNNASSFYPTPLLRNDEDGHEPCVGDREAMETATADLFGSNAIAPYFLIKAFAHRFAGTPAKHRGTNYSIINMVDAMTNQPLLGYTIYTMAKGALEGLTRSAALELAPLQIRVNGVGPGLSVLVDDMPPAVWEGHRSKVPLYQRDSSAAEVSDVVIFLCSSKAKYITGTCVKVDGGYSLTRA
# How it was run: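 Compounds dissolved in DMSO and screened at a single 5 μM concentration; DMSO kept below 1%. Measurements run in triplicate.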
# [12] = Cytotoxicity against human MRC5 cells at 100 ug/ml after 72 hrs by Alamar blue assay; assay type: cell-based; details: at 100 µg/mL, read-out: INH
# [13] = target: T1, Dihydrofolate reductase (Homo sapiens); experiment: Inhibition of human DHFR at 50 uM; how it was run: as §3
# [14] = Solubility of the compound at pH 7.4; assay type: physicochemical; details: buffer
# [15] = Lipophilicity, log D of the compound in octanol buffer at pH 7.4; assay type: physicochemical
# Leishmania major [16] = experiment: Antileishmanial activity against Leishmania major MHOM/SU/73/5-ASKH assessed as growth by Alamar blue assay; assay type: functional; details: read-out: ED50 (the source's name); how it was run: as §1
inhibition [6],inhibition [8],inhibition [9],inhibition [10],inhibition [11],inhibition [13],solubility [14],logD [15],SMILES,CC50 at 72 h [1],EC50 (Leishmania mexicana [2]),"growth, % of control at 50 µg/mL (Leishmania mexicana [3])","growth, % of control at 50 µg/mL (Leishmania major [4])","growth, % of control at 50 µg/mL (Leishmania major [5])","growth, % of control at 50 µg/mL (Leishmania mexicana [7])","cytotoxicity at 72 h, 100 ug/ml [12]",EC50 (Leishmania major [16])
inactive,,,,,,,,Nc1nc2ccc(OC(F)(F)F)cc2s1 [RILUZOLE],27.9 µg/mL,30.8 µg/mL,15.1%,22.9%,102%,21.5%,,
,inactive,inactive,,,,,,Nc1nc2ccc([N+](=O)[O-])cc2s1,,,,,,,,
,,,inactive,inactive,inactive,1700 µM,1.44,Nc1nnc(-c2cnccc2N)s1,,,15.6%,38%,106%,112%,10%,
,,,inactive,inactive,,,,O=C(CCCl)Nc1nnc(CCCl)s1,4.18 µg/mL,10.1 µg/mL,3.5%,4.1%,7.1%,4.7%,,22.1 µg/mL
